The values below come from PMC5809185 (Parasitology international, 2018).

One data set deals with T. gondii. The experiment in a line: T. gondii inhibition in vitro. Type of data set: cell-based, Toxoplasma gondii. In a few lines:
(§1)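 Confluent HFF (20,000 cells/well, D10, 37°C, 5% CO2) infected with 2,000 dTomato-expressing tachyzoites (type I RH or type II PRU). Invasion allowed for 12 h, then media replaced. Test compound added at 0 to 100 μM in duplicate. Parasite fluorescence read at day 5 post-infection for IC50.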

The subject of the next data set is T. gondii PRU-dTom. The data set can be described thus: T. gondii PRU-dTom. It counts as cell-based. The following applies: Toxoplasma gondii, 120 h, read-out: T. gondii PRU-dTom IC50. In a few lines:
as §1

For data set [1], the system named is murine-derived macrophage (NR-9456). The data set can be described thus: Cell toxicity assay. The settings on record: 24 h, read-out: NR-9456 IC50. It counts as cell-based. The method, boiled down: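 Bone marrow-derived murine macrophages kept in D10 (DMEM, 10% heat-inactivated bovine serum, 2 mM L-glutamine, penicillin/streptomycin, 20% Medium 199, gentamicin) at 37°C, 5% CO2. Grown to confluence in 96-well plates, then exposed to test compound at 0 to 100 μM for 24 h. Alamar blue added for 4 h, and fluorescence read for IC50.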

Another data set concerns kidney (HEK293). The settings on record: read-out: HEK293 IC50; cytotoxicity; ref Guigemende 2010; cited from earlier work.
The subject of the next data set is hepatocytes (HC04). The following applies: read-out: HC04 IC50; cytotoxicity; ref Guigemende 2010; cited from earlier work.
A further data set deals with B lymphocyte (RAJI). The settings on record: read-out: RAJI IC50; cytotoxicity; ref Guigemende 2010; cited from earlier work.
Data set [2] relates to Human foreskin fibroblast (HFF). The following applies: read-out: HFF IC50; cytotoxicity; ref Guigemende 2010; cited from earlier work.
Data set [3] deals with T. gondii RH-dTom tachyzoites. The data set can be described thus: In vivo T. gondii survival study. The arrangement: species or system Swiss Webster CFW mice. The settings on record: lethal dose of T. gondii strain RH tachyzoites.
Data set [4] in a line: Kinetic aqueous solubility by nephelometry. Type of data set: physicochemical. The settings on record: pH 6.5 phosphate buffer; 30 min at room temperature; 1% DMSO.
The subject of data set [5] is five mammalian cell lines (HFF, HEK293, HC04, RAJI, NR-9456). The experiment in a line: Cytotoxicity across five mammalian cell lines / in vitro therapeutic index. It counts as cell-based. The following applies: at the concentrations tested.
In data set [6] the test system is T. gondii RH-dTom tachyzoites in pretreated HFF cells. The experiment in a line: Host cell pre-treatment assay. It counts as cell-based, Toxoplasma gondii. The following applies: HFF cells exposed to 10 μM for 24 h, washed, then infected with RH-dTom. The method, boiled down: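 HFF seeded at 20,000 cells/well in D10 and grown to confluence. Treated with 10 μM test compound for 24 h, then washed three times with D10 media. Infected with 2,000 RH-dTom (red fluorescent dTomato) tachyzoites. Parasite growth read by fluorescence at day 5 (methods) or day 4 (figure legend) post-infection. Run in triplicate.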

A short description of data set [7]: Metabolic stability in mouse liver microsomes. It counts as in vitro ADME. The following applies: for CLint, in vitro / T1/2: 1 μM, 0.4 mg/mL protein. For orientation: Microsomes from liver hold many membrane-bound enzymes, among them those of drug oxidation.
A further data set has as its target human albumin column (Homo sapiens, UniProt P02768). The experiment in a line: Chromatography-based protein binding. Type of data set: in vitro ADME. The settings on record: plasma protein binding estimated using a chromatographic method.
The nature of data set [8]: Metabolic stability in human liver microsomes. The following applies: for CLint, in vitro / T1/2: 1 μM, 0.4 mg/mL protein. It counts as in vitro ADME.
Data set [9] can be described thus: Partition coefficient by gradient HPLC. Type of data set: physicochemical.
For data set [10], the system named is Salmonella typhimurium (TA100 strain). The data set can be described thus: Bacterial reverse mutation. The following applies: for Ames Assay (TA100): 3x the averaged T. gondii IC50, 48 replicates, point mutagenicity. Type of data set: cell-based.
Setting [11] is: cytotoxicity, 0 to 100 μM, Alamar blue.

pIC50: −log10 of the molar value. Where two headings read alike, the source gives them in different places. A value given as a limit tells only on which side of the number the result lay.

human albumin column, sequence (P02768 25-609): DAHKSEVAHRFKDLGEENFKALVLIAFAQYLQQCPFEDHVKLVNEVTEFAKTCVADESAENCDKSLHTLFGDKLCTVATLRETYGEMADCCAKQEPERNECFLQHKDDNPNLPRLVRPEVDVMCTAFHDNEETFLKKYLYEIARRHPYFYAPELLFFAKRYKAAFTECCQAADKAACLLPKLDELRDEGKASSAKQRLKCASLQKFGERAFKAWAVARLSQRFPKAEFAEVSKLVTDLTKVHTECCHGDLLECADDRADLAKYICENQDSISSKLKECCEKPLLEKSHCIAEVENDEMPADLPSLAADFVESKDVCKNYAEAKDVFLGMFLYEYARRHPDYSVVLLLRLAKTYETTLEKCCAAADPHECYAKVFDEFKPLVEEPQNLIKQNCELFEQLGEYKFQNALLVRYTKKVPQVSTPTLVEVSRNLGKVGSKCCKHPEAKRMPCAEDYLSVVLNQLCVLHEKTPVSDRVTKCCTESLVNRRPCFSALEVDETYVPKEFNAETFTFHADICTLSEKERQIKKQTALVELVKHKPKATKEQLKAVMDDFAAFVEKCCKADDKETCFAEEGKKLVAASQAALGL

`NNC(=O)c1ccncc1` [isoniazid]: the “Efficacy against Toxoplasma gondii in vitro” value in the data set on T. gondii (data not shown) is reported as “no efficacy”.
As usually defined, the pIC50 is −log10 of the IC50, conventionally taken in molar units. `CCc1nc(N)nc(N)c1-c1ccc(Cl)cc1` [Pyrimethamine, reference compound]: the negative-log IC50 (pIC50) is 6.10 with T. gondii PRU-dTom; less than 4.00 in data set [1] (Mus musculus, Macrophage); less than 4.00 with kidney (HEK293); 5.82 to 6.60 in the data set with T. gondii (Toxoplasma gondii, read-out: T. gondii IC50 in vitro); less than 4.00 with hepatocytes (HC04); less than 4.00 in the data set on B lymphocyte (RAJI). Moreover, the negative logarithm of the IC50 (pIC50) in data set [2] was less than 4.00. In [3] (21 mg/kg), the “Mice spared (survival)” value came out at 100%.
Take `CC(C)(C)c1cc(/N=N/C(=O)c2ccncc2)cc(C(C)(C)C)c1O` [KG8]: the Sol6.5 kinetic solubility in data set [4] lay in the range of 3.1 to 6.3 µg/mL. The “Cell lines whose growth was inhibited” value in [5] was 2/5. In addition, the “Decrease of T. gondii growth after host cell pre-treatment” value (shortened to “Decrease of T. gondii growth”) in [6] is on record as “no effect”. Further, the negative-log IC50 (pIC50) in [1] (setting [11]) was less than 4.00; in the data set on kidney (HEK293) it was 6.01; with hepatocytes (HC04), less than 4.55; in the data set on B lymphocyte (RAJI), 6.17; in data set [2] it was less than 4.55. Besides, the figures for the “CLint, in vitro” value in data set [7] and in [8] were 180 μL/min/mg protein and 37 μL/min/mg protein, respectively. For the same compound, the T1/2 was 10 min in data set [7] and 47 min in data set [8]. Besides, at human albumin column, the “cPPB (% bound)” value is more than 99.5 % bound. For the same compound, in data set [8], the “Predicted EH (hepatic extraction ratio)” value is 0.6. Further, in data set [9], the “gLogD (pH 7.4)” value is on record as 3.9. The “Ames Assay (TA100)” value in data set [10] is “Negative”.
In data set [4], `CC(C)(C)c1cc(C2C(C#N)=C(N)OC3=C2C(=O)CCC3)cc(C(C)(C)C)c1O` (stereo not drawn) [KG7] yielded a Sol6.5 kinetic solubility of 3.1 to 6.3 µg/mL. In data set [5], the “Cell lines whose growth was inhibited” value is given as 2/5. Also, the “Decrease of T. gondii growth” value in [6] is on record as “no effect”. Besides, the pIC50 was less than 4.00 in [1] (setting [11]); less than 4.44 with kidney (HEK293); 5.52 in the data set on hepatocytes (HC04); 5.52 in the data set with B lymphocyte (RAJI); less than 4.44 in data set [2]. For the same compound, the “Predicted EH (hepatic extraction ratio)” value in data set [7] is listed as more than 0.94; in data set [8] it was 0.97. Besides, the “CLint, in vitro” value in data set [7] is given as more than 886 μL/min/mg protein; in [8], 746 μL/min/mg protein. Also, the T1/2 in data set [7] is listed as less than 2 min; in data set [8], 2 min. For the same compound, the “cPPB (% bound)” value on human albumin column is given as 93 % bound. Moreover, in data set [9], the “gLogD (pH 7.4)” value was found to be 3.9. In [10], the “Ames Assay (TA100)” value was “Negative”. The “Effect on S. typhimurium growth in Ames assay” value in data set [10] (TA100 strain) is reported as “appeared to inhibit S. typhimurium growth”.
Regarding `CCOc1ccc(/C=C/c2nc(=O)c3ccccc3o2)cc1` [KG3], in data set [4], the Sol6.5 kinetic solubility fell in the range of 1.2 to 2.2 µg/mL. In addition, in [5], the “Cell lines whose growth was inhibited” value was “did not inhibit the growth of any of the five cell lines”. Besides, the “Decrease of T. gondii growth” value in [6] was found to be 21%. The negative logarithm of the IC50 (pIC50) in [1] (setting [11]) was less than 4.00; in the data set on kidney (HEK293) it was less than 4.40; in the data set with hepatocytes (HC04) it was less than 4.40; in the data set with B lymphocyte (RAJI), less than 4.40; in data set [2] it was less than 4.40. Besides, the “CLint, in vitro” value in data set [7] is given as more than 886 μL/min/mg protein; in [8], 129 μL/min/mg protein. Moreover, the T1/2 in [7] is less than 2 min; in [8], 9 min. The “cPPB (% bound)” value on human albumin column was 99 % bound. Besides, in data set [8], the “Predicted EH (hepatic extraction ratio)” value is 0.88. In data set [9], the “gLogD (pH 7.4)” value is listed as 2.8. Besides, in data set [10], the “Ames Assay (TA100)” value was “Negative”. For the same compound, the “Mice spared (survival)” value in data set [3] (20 mg/kg IP twice daily) was 33%.
